rCAG binder: molecules binding r(CAG) RNA repeats | AID 651821 | 1.3% of 370,000 active | r(CAG) RNA repeat, TO-PRO-1 dye displacement fluorescence | inhibition, % at 3 µM;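 active = inhibition above the plate cutoff, the mean of all test compounds on that plate plus 3 SD, cut at about 35% in these data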;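 also: 0% = DMSO alone and 100% = 100 µM mitoxantrone as full dye displacement; higher means more dye released from RNA so lower well fluorescence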
mABHD4 FP: inhibitors of mouse ABHD4; Q8VD66; purified mABHD4, FP-Rh probe fluorescence polarization; inhibition, % at 8.92 µM; 0.54% of 370,000 active; AID 720543;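 active = inhibition exceeding the mean over every tested compound plus 3 SD, cut at about 30% in these data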;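 also: 0% = plate median of compound wells and 100% = S159A mutant with DMSO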
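assay system = mABHD4 protein | compound dosing = single nominal dose of 8.92 µM, 0.89% DMSO final | read-out basis = percent inhibition of probe binding, normalized to plate controls | schedule = Enzyme–compound pre-incubation 45 min, then probe 60 min, both 25 °C | detection = fluorescence polarization, excitation 525 nm, emission 598 nm, BODIPY TMR filters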
PRMT1 inh: PRMT1 (human) inhibition, primary screen | 1.3% of 370,000 active | recombinant PRMT1, activity-based probe fluorescence polarization | inhibition, % at 2.79 µM | Q99873;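 active = inhibition above about 21% made by adding two undisclosed values, limit read from the data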
DAGLB inhibitor: diacylglycerol lipase beta (human) inhibition | Q8NCG7 | HEK293T DAGLB membrane lysate, EnzChek fluorogenic substrate | inhibition, % at 5.17 µM | 0.059% of 340,000 active; in the data active = inhibition above about 34%;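 also: 0% = enzyme with vehicle and 100% = wells lacking enzyme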
LEDGF integ inh: blocks HIV-1 LEDGF/p75-dependent DNA integration; TR-FRET IN-LEDGF/p75 DNA integration, Eu/Cy5; inhibition, % at 3.7 µM; 0.64% of 370,000 active; AID 743269;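 active = inhibition above the screen-wide mean plus 3 SD, cut at about 13% in these data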;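 also: signal is the Cy5 over europium emission ratio at 671 and 618 nm; 0% = plate median of compound wells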
HTRA1 inhibitor: HTRA1 (human) protease inhibition; Q92743; inhibition, % at 5.96 µM; recombinant HTRA1, FP-rhodamine activity-based probe, fluorescence polarization; 0.5% of 340,000 active; in the data active = inhibition above about 36%;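 also: 0% = enzyme with DMSO and 100% = wells lacking enzyme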
Target sequence (Q92743 whole entry, looked up): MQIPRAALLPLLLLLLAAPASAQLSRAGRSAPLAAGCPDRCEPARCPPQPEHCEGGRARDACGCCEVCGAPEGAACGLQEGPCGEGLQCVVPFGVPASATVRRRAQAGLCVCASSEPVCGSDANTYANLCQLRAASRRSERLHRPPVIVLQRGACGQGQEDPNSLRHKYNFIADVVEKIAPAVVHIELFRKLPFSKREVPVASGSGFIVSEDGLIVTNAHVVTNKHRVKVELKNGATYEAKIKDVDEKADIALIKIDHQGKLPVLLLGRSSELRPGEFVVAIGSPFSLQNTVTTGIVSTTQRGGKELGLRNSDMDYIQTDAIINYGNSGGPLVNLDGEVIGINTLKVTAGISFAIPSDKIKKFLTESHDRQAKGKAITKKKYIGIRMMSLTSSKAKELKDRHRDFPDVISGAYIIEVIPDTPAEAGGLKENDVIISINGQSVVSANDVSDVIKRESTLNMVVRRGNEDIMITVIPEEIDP
Active calls of the source: *; . = no result given; ! = repeats disagree. Only some compounds are listed: those with a hit (about 3.2% of all), similar ones and a draw of the others.

SMILES | rCAG binder | mABHD4 FP | PRMT1 inh | DAGLB inhibitor | LEDGF integ inh | HTRA1 inhibitor
O=C(/C=C/c1ccco1)c1cccc([N+](=O)[O-])c1 | 39* | 28 | 20 | 7 | 7 | 7
CC(Oc1ccc(Br)cc1)c1nc2c3ccccc3nc(=S)n2[nH]1 (stereo unspecified) | 36* | -6 | 9 | 4 | -3 | -1
Cc1cccc(N=C2NC(=O)S/C2=C\c2ccco2)c1 | 20 | -75 | 21* | 0 | 3 | 24
CCOC(OCC)P(=O)(CNC(c1ccccc1)(c1ccccc1)c1ccccc1)OCC (stereo unspecified) | 0 | 5 | 0 | . | 3 | .
Cc1ccc(C(=O)Nc2cccc([N+](=O)[O-])c2)cc1S(=O)(=O)Nc1cccc(C(=O)O)c1 | 34 | 6 | 0 | 2 | -2 | -5
CC1(C(=O)NCc2cccc(C(F)(F)F)c2)CCN1Cc1ccc(-c2ccccc2)o1 (stereo unspecified) | 2 | -11 | 22* | . | 5 | .
CN(CCC#N)c1ccc(C=C(C#N)c2ccc(Br)cc2)cc1 | 7 | -5 | -7 | -2 | 1 | -14
O=C(/C=C/c1ccco1)NC1CCCC1 | 6 | 0 | 14 | 2 | 2 | 3
Cn1c(NCCN2CCCCC2)cc(=O)n(C)c1=O | -2 | 4 | 24* | -2 | -4 | -2
COc1ccc(C(=O)N2CCN(c3cccc(Cl)c3)CC2)cc1S(=O)(=O)NC1CC1 | 4 | 3 | 24* | 3 | -4 | 0
CN1C=CC(=O)[C@@H](O)[C@H]1c1ccccc1Br | 3 | 8 | 2 | -1 | 0 | 2
O=C1c2ccccc2C(=O)C1c1ccnc2ccccc12 | 3 | 1 | 1 | -3 | 0 | 6
CCOC(=O)C1=C(C)c2ccccc2N(C(=O)OC)C1(C)C(=O)OCC (stereo unspecified) | -1 | 9 | 24* | -2 | -5 | 2
COC(=O)C1=CN(c2cccc(C)c2)C=C(C(=O)OC)C1c1cc(OC)c(O)c([N+](=O)[O-])c1 | 5 | 8 | -2 | 24 | 0 | 52*
Nc1cc2nn(-c3ccccc3)nc2cc1Cl | 15 | 29 | 6 | -2 | 48* | 20
C=CCNC(=O)NC(=O)COC(=O)/C(C#N)=C/c1cc(C)n(CC(C)C)c1C | 3 | 6 | 1 | 3 | 2 | -2
O=C(O)c1ccc2c(c1)C(=O)/C(=C/c1ccccc1)C2=O | 21 | 31* | 25* | 1 | 10 | 7
O=C(Nn1c(O)c(C=C2N=c3ccccc3=N2)sc1=S)c1ccc(Cl)cc1 | 13 | 5 | 11 | -2 | 0 | -3
Cc1nc2c(C(=O)NCc3ccc4c(c3)OCO4)c[nH]n2c(=O)c1Cl | 55* | -7 | 1 | 12 | 4 | -10
O=C(Nc1cccc(F)c1)/C(=C\c1ccco1)NC(=O)c1cccs1 | 16 | -6 | 23* | 0 | 1 | -7
Cc1ccc(Sc2ncccc2/C=N/O)cc1 | 1 | 4 | 3 | -3 | -5 | 8
CCOC(=O)CSC1=C(C#N)C(c2ccccc2C)C2=C(CCCC2=O)N1 (stereo unspecified) | 4 | -3 | 4 | 0 | 0 | -2
c1ccc2c(c1)-c1ccccc1C2N1CCOCC1 | 0 | -2 | 24* | -2 | 2 | 4
Cc1ccc(S(=O)c2snnc2C)cc1 (stereo unspecified) | -1 | 2 | 1 | 2 | -2 | 0
CCCCNS(=O)(=O)c1ccc2nc(SCC(=O)Nc3sccc3C#N)[nH]c2c1 | 38* | -89 | 4 | 0 | 3 | -59
SMILES | rCAG binder | mABHD4 FP | PRMT1 inh | DAGLB inhibitor | LEDGF integ inh | HTRA1 inhibitor
CN(CCO)c1c2c(nc3cc(-c4cccc(F)c4)nn13)CCCC2 | -2 | -5 | -4 | -6 | 0 | -7
O=C1NC(=Nc2ccc(O)cc2)S/C1=C/c1ccco1 | 12 | 3 | 7 | 1 | 0 | 3
S=C(Nc1ccccc1)Nc1ccccn1 | 2 | -3 | 2 | -1 | -3 | 0
CN1CCN(c2cc(N3CCN(C(=O)c4ccco4)CC3)c3c4c(onc24)-c2ccccc2C3=O)CC1 | . | . | . | 10 | . | 63*
Cc1oc(-c2cccs2)nc1CS(=O)CC(=O)NCCc1ccccc1 (stereo unspecified) | 8 | 7 | 22* | -1 | -1 | -5
O=C(Nc1ccccc1N1CCOCC1)c1cccc(S(=O)(=O)Nc2ccccc2F)c1 | 37* | 0 | -4 | 3 | 5 | 5
CN(CC(=O)Nc1ccc(F)cc1)C(=O)COC(=O)c1ccc(=O)n(Cc2ccccc2)n1 | -29 | 27 | 136* | 1 | 0 | -1
Cc1cc(=O)n2[nH]c(-c3ccc(F)cc3)cc2n1 | 3 | 0 | 0 | 1 | 1 | -1
COc1ccc(C(=O)CCN2CCN(c3ccccc3OC)CC2)cc1 | -9 | -2 | 15 | 1 | -6 | -1
COc1cccc(/C=N/N2CCOCC2)c1O | -1 | 4 | 0 | 1 | 1 | 6
Cc1ccc(S(=O)(=O)Nc2nc3ccccc3s2)cc1 | 26 | 0 | -3 | 7 | 1 | -1
CCOC(=O)c1c(C)n(-c2ccc(C)cc2)c2c(CC(C)=O)c(Br)c(OC)c(O)c12 | 5 | 5 | -3 | -2 | 2 | -5
CCOC(=O)c1c(C)[nH]c(C(=O)CN(C)CC(=O)Nc2ccccc2C(F)(F)F)c1C | -2 | -2 | -1 | -4 | -5 | -15
O=c1c2c3nc4ccccc4nc3n(Cc3ccccc3)c2ncn1Cc1ccco1 | 37* | -20 | 38* | 7 | 7 | -55
CCN(CC)CCn1c(SCC(=O)NCCC2=CCCCC2)nc2c(sc3ccccc32)c1=O | -2 | 4 | 22* | -2 | -4 | -10
COc1ccc(CNC(=O)Nc2nnc([C@@H]3C[C@H](O)[C@@H](CO)O3)s2)cc1 | 3 | -4 | -11 | . | 5 | .
Cc1ccc(S(=O)(=O)N2CCCCC2)cc1NC(=O)CCc1nc2ccccc2c(=O)[nH]1 | 15 | 1 | 22* | 3 | 0 | -6
C=CCOc1ccc(CN(C)CC(=O)Nc2ccccc2[N+](=O)[O-])cc1 | -5 | 1 | 3 | -9 | -4 | -6
CCC(CC)C(=O)N(C)c1c(C)nc2c(OCc3ccccc3OC)cccn12 | -1 | 9 | 0 | . | -2 | .
O=C(Nc1cccc(C(F)(F)F)c1)Oc1ccc(Cl)c2cccnc12 | 4 | -35 | -9 | 1 | 2 | 46*
O=C(O)c1ccccc1CSC1=NCCS1 | 9 | -4 | 21* | -1 | -1 | 6
